# F508del corr – F508del CFTR correction, initial screen, CFBE line, single point | CFBE cells, YFP halide quenching; stimulated with forskolin plus potentiator P3; % fluorescence drop versus neutral controls | 0.36% of 350,000 active | activity (quench increase), % at 7.58 µM;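 active = mean added fluorescence quench of at least 8% versus neutral control, with both replicates also reaching 8%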;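 note: cells transiently co-express mutant CFTR-F508del with the halide-sensitive YFP; corrector assay measuring rescue of mutant channel to the surface after 24 h compound exposure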
# CaV13 ICDI inh – Primary screen for inhibitors of IQ motif and Ca2+-dependent inactivation inhibitor domain binding in CACNA1D, Förster resonance energy transfer in living cells, …; HEK cells, CFP/YFP FRET ICDI-IQ, plate reader, 10 min; percent FRET-ratio fall versus neutral wells; inhibition, % at 12.3 µM; 0.098% of 340,000 active; AID 743397;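 active = mean replicate inhibition of at least 30% and at least 1% of replicates passing that level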;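 note: 0% = median of the neutral control wells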
# Cneo AK release – Cryptococcus neoformans cell lysis inducers, primary screen, AK release luminescence, single concentration; lysis activity, % at 15 µM; 0.2% of 360,000 active; AID 651654, 2012; C. neoformans lysis, adenylate kinase release luminescence, 4 h; normalised: neutral wells 0, clomiphene wells 100;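 active = mean lysis activity across replicates of at least 80%, whatever share of replicates individually reach that level; inactive = mean lysis activity below 80%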
#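 Material: C. neoformans cells; Schedule: 4 h static compound exposure, 37 °C, read 1 h post-reagent; Measured by: adenylate kinase release luminescence; Read-out: signal increase indicating cell lysis; Controls: Clomiphene as positive lysis control.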
# Ecoli rRNA inh – reduced GFP signal of wild-type E. coli, primary screen, bacterial rRNA inhibitor project, GFP/RFP fluorescence, OD600, single point | 1.6% of 350,000 active | GFP signal change (wild-type ribosome), % (no concentration beside the values) | E. coli WT GFP vs humanized-ribosome RFP mutants, 24 h; hits give low values; DMSO median 0, no signal -100 | AID 720706, 2013;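 active = significant combined selectivity score with lowered wild-type GFP, culture density cut under 30%, mutant RFP and density less affected; inactive = any of these conditions unmet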
# Starred values were filed as active, the others as inactive; / = no result given; ! = not confirmed by another sample. Rows were chosen to be rich in hits. Some 1.7% of all compounds tested hit in one or more screens of this group.
SMILES,F508del corr,CaV13 ICDI inh,Cneo AK release,Ecoli rRNA inh
O=C(CN1CCOCC1)N1CC[C@@H]2[C@@H](CO)Nc3ccc(-c4ccccc4F)cc3[C@@H]21,-0.1,/,100.9*,4.3
COc1ccc(/C=C/C(=O)Nc2ccc(-c3nnc4n3CCCCC4)cc2)c(OC)c1,/,-3.0,/,-20.2*
COC(=O)c1c(C)[nH]c(C(=O)C(C)OC(=O)C2CC(=O)N(c3ccc(C)cc3)C2)c1C (stereo not drawn),1.8,-2.1,3.7,-22.7*
S=C1Nc2ccccc2CS1,-2.3,-6.7,1.1,2.9
COc1cc(/C=N/NC(=O)c2c(-c3ccccc3)noc2C)ccc1O,/,-3.5,/,/
COc1cccc(CNC(=S)Nc2cc(C)ccc2C)c1,1.8,-4.8,4.5,-25.9*
NS(=O)(=O)c1cccc(NC(=O)c2cccc(-c3ccc(O)cc3)c2)c1,1.1,-5.7,-5.3,-25.9*
COc1ccccc1-c1ccc2c(c1)O[C@@H](CN(C)C(=O)Nc1cccc(F)c1)[C@H](C)CN([C@@H](C)CO)S2(=O)=O,4.4,/,5.4,1.9
COc1ccc(NC(=O)Nc2ccc3c(c2)CC(=O)N([C@@H](C)CO)C[C@@H](C)[C@H](CN(C)S(=O)(=O)c2ccc(C)cc2)O3)cc1,-2.4,/,/,-5.1
CN=c1scc(-c2ccc(F)cc2)n1/N=C/c1ccc(O)c(O)c1,-1.0,-4.2,/,-41.4*
COCCNC(=O)c1ccc(-c2cn[nH]c2)c2ccoc12,1.9,-3.7,-1.0,14.5
CC(=O)c1cc(C(=O)Nc2ccc3ccccc3c2)c(C)o1,-2.7,-2.9,/,-4.4
CN(C)CCNc1ccc(-c2nn(C)c(=O)c3ccccc23)cc1[N+](=O)[O-],0.4,-12.4,/,34.5
O=C(CSc1cccc2cccnc12)N/N=C/c1cccc(O)c1,0.3,-6.1,/,/
COc1ccc(-c2cn3cc(C)ccc3n2)cc1OC,/,-5.5,-5.8,/
O=c1[nH]c2ccccc2nc1Cc1ccccc1,/,-4.8,/,/
Cc1nn(-c2ccccc2)c(Cl)c1C(=O)NC1CCCCC1,-1.7,-1.6,/,6.9
CCOc1ccc(N2C(=O)C3C(C2=O)C3(c2ccccc2)c2ccccc2)cc1 (stereo not drawn),/,-2.9,4.1,-13.6
O=c1[nH]c2c(cnn2-c2ccc(Cl)cc2)c(=O)n1-c1cccc(Cl)c1,0.6,-3.8,/,-34.5*
CC1(C)Cc2ccccc2-c2nc(NCCCO)[nH]c(=O)c21,-4.4,-2.7,-2.2,-42.9*
COc1ccccc1N1CCN(C(=O)c2[nH]c(C(F)(F)F)nc2-c2ccccc2)CC1,1.1,-6.9,-2.8,-8.4
O=C(N/N=C/c1ccc(O)c(O)c1)c1ccc(CSc2cccc3cccnc23)cc1,/,-4.9,/,-16.3*
O=[N+]([O-])c1ccc(N2CCN(Cc3ccc([N+](=O)[O-])o3)CC2)cc1,0.9,-3.6,3.7,-23.0*
COc1cc(NC(=O)C(c2ccccc2)c2ccccc2)c(C(=O)O)cc1OC,/,-1.8,1.5,-23.6*
COc1ccc(CN(CC2CCC(C(=O)O)CC2)C(=S)Nc2ccc(C)c(Cl)c2)cc1 (stereo not drawn),2.5,-4.8,-1.8,-33.1*
SMILES,F508del corr,CaV13 ICDI inh,Cneo AK release,Ecoli rRNA inh
C[C@@H]1CN(C)C(=O)Cc2cc(NS(C)(=O)=O)ccc2O[C@@H]1CN(C)C,/,/,/,0.1
C[C@H](CO)N1C[C@H](C)[C@H](CN(C)C(=O)C2CC2)Oc2cc(-c3cccc(F)c3)ccc2S1(=O)=O,-1.0,/,8.9,-2.3
Nc1ccc(N=Nc2ccc(O)cc2)c(N)n1,-1.8,-6.4,/,-15.5*
Cc1ccc(CSc2[nH]c(=O)ncc2C)cc1,1.9,-3.1,0.8,-18.7*
O=C(NCc1ccc2c(c1)OCO2)c1cc(COc2c(F)cccc2F)on1,-0.2,-5.4,-0.5,-8.8
O=C(NC(=S)NNC(=O)c1ccccc1O)c1cccc([N+](=O)[O-])c1,-0.7,-2.9,-0.1,-19.6
CCCC#Cc1ccc([C@H]2[C@@H](CO)N3CCCCN(S(=O)(=O)c4ccccc4C)C[C@H]23)cc1,14.1*,/,5.6,-56.0
C[C@H]1CN([C@@H](C)CO)C(=O)Cc2cc(NS(=O)(=O)c3cccs3)ccc2O[C@@H]1CN(C)C,-2.5,/,4.1,1.4
COc1cc2c[n+](C)c3c4ccccc4ccc3c2cc1OC,9.7*,-1.8,/,/
COc1ccc(NC(=O)N(C)C[C@@H]2OCc3ccccc3-c3ccccc3C(=O)N([C@H](C)CO)C[C@@H]2C)cc1,-1.5,/,-2.3,-1.1
Cc1cc(C)cc(NC(=O)c2cc(Cl)sc2Cl)c1,/,-4.2,/,/
Cc1ccccc1CN1CCN(C(=O)c2cccc3ccccc23)CC1,-2.0,-5.4,0.6,-21.8*
COCCn1c(=N)c(S(=O)(=O)c2ccc(Br)cc2)cc2c(=O)n3ccccc3nc21,5.2,3.4,7.0,0.8
Cc1ccc(C)c(Nc2cc(C(=O)NCc3cccnc3)c3ccccc3n2)c1,-1.4,5.3,-22.9,-26.4*
COc1ccc(NC(=O)Nc2ccc3c(c2)C(=O)N([C@H](C)CO)C[C@@H](C)[C@@H](CN(C)Cc2ccc(C(=O)O)cc2)OCCCC[C@@H](C)O3)cc1,1.3,/,-2.1,1.2
CC(C)=CCN(C(=O)C#Cc1ccccc1)[C@H](CO)c1ccccc1,-0.4,/,-0.8,/
CCOC(=O)C1=C(C)NC2=C(C(=O)c3ccccc32)C1c1cccc2ccccc12 (stereo not drawn),2.6,-0.9,-1.0,-19.4*
O=C(Cc1ccc(Br)cc1)OCC(=O)c1ccc[nH]1,0.3,-8.4,2.8,-23.2*
O=C(Nc1ccc(Cl)cc1)Nc1ccon1,1.3,-3.3,-6.2,-38.4
COCC(=O)N(C)C[C@@H]1Oc2ncc(-c3ccccc3F)cc2C(=O)N([C@H](C)CO)C[C@H]1C,0.3,/,-1.2,1.9
C[C@H]1CC=CC[C@H](c2cccc(Cl)c2)NC(=O)[C@H](C)N(C)C(=O)c2ccccc2O1 (mixture of isomers),/,/,/,-32.0
Cc1cccc(-c2noc(CCC(=O)NCc3ccco3)n2)c1,-0.6,-7.1,1.1,/
Cc1cc(=O)oc2c3c(cc(OCC(=O)N[C@@H](Cc4ccccc4)C(=O)O)c12)OC(C)(C)CC3,5.0,/,-0.1,-31.2*

# Compound activity: PubChem, Broad Institute
